Source: ChEMBL document CHEMBL1146364, “High-throughput assay for the identification of Hsp90 inhibitors based on Hsp90-dependent refolding of firefly luciferase” (Bioorg Med Chem, 2007)
Activity calls are given as the source filed them. The rule behind the calls is not given here.

How the values were obtained:
[1] = (§1) Inhibition of Hsp90-dependent luciferase renaturation in rabbit reticulocyte after 30 mins by luciferase refolding assay; design: species or system Oryctolagus cuniculus
Summary of the method: (§2)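 Luciferase in stability buffer (0.5 mg/mL) heat-denatured at 41 °C for 10 min. Compound in DMSO (1 μL) mixed with cold mix (Tris pH 7.7, Mg(OAc)2, KCl, ATP, creatine phosphate), creatine phosphokinase and denatured luciferase. Started with rabbit reticulocyte lysate diluted in 20 mM Tris-HCl pH 7.4/75 mM KCl. Ran 30 min at 25 °C, then luciferin/ATP buffer added and light read over 10 s. IC50 taken against DMSO control. Triplicates, at least two experiments.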

MCF7 [2] = test: Antiproliferative activity against MCF7 cells after 72 hrs; type: functional, cell-based; conditions: Homo sapiens, MCF7, 72 h
Summary of the method: (§3)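 Seeded at 2000 cells/well and left to attach overnight at 37 °C, 5% CO2. MCF-7 cells kept in 1:1 DMEM:Ham's F-12 with non-essential amino acids, 2 mM L-glutamine, pen/strep and 10% FBS. SkBr3 cells kept in McCoy's 5A with the same supplements. Compounds added over a range of concentrations in DMSO (1% final). After 72 h, viable cells counted by MTS/PMS. 1% DMSO wells set as 100% proliferation.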

SK-BR-3 [3] = test: Antiproliferative activity against SkBr3 cells after 72 hrs; type: functional, cell-based; conditions: Homo sapiens, SK-BR-3, 72 h; summary of the method: as §3
SK-BR-3 [4] = test: Induction of Hsp90-dependent Her2 protein degradation in Skbr3 cells after 24 hrs by ELISA; type: functional, cell-based; conditions: Homo sapiens, SK-BR-3, 24 h
Summary of the method: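 SkBr3 cells seeded at 3000/well and attached overnight, then exposed to compounds at varying concentrations for 24 h. Cell number checked under the microscope against DMSO wells. Cells then washed, fixed and permeabilized in −20 °C methanol, and blocked with 5% BSA/PBST. Probed overnight at 4 °C with rabbit anti-Her2 (1:500), then with HRP anti-rabbit IgG (1:1000) for 2 h. Read by chemiluminescence.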

MCF7 [5] = test: Induction of AKT degradation in MCF7 cells; type: functional, cell-based; conditions: Homo sapiens
Summary of the method: (§4)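 MCF-7 cells seeded at 1×10^6 per dish and attached overnight. Compound added at varying concentrations for 36 h at 37 °C, 5% CO2. Client protein loss assessed by western blot. Controls: GA 500 nM and DMSO.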

MCF7 [6] = test: Induction of Raf1 degradation in MCF7 cells; type: functional, cell-based; conditions: Homo sapiens; summary of the method: as §4
MCF7 [7] = test: Induction of Her2 degradation in MCF7 cells; type: functional, cell-based; conditions: Homo sapiens; summary of the method: as §4
Oryctolagus cuniculus = species on record: Oryctolagus cuniculus; test: as §1; summary of the method: as §2

Row | Structure (SMILES) | IC50 [1] [µM] | IC50 (MCF7 [2]) [µM] | IC50 (SK-BR-3 [3]) [µM] | IC50 (SK-BR-3 [4]) [µM] | Activity (MCF7 [5]) | Activity (MCF7 [6]) | Activity (MCF7 [7]) | Activity (Oryctolagus cuniculus)
1 | CSc1nnc2c(n1)OC=Nc1ccccc1-2 | 15 | > 100 | > 100 | > 100 | – | – | – | –
2 | Cc1nc(N)sc1-c1csc(Nc2ccccc2)n1 | 15 | 44 | 55 | 61 | – | – | – | –
3 | Cc1cc2nn(-c3ccc(Cl)cc3)nc2cc1NC(=O)C(C)C | 0.12 | > 100 | > 100 | > 100 | – | – | – | –
4 | O=C(CSc1nnnn1-c1ccc(F)cc1F)Nc1ccc2c(c1)OCCO2 | 4.4 | > 100 | > 100 | > 100 | – | – | – | –
5 | CCOC(=O)Oc1ccc2c(c1)C(C)=CC(C)(C)N2 | 16 | 3 | 2.4 | 4.4 | Active | Active | Active | –
6 | CCOc1ccccc1NC(=O)CSc1ccccn1 | – | > 100 | > 100 | > 100 | – | – | – | inactive
7 | CCc1ccc(O)c(/N=C/c2cccc(C)c2O)c1 | 7 | 25 | 9 | 8.9 | – | – | – | –
8 | N#CC1=C(N)N2C(=C(C#N)C1c1cccs1)Sc1ccccc12 (stereo unspecified) | 13 | > 100 | 42 | 67 | – | – | – | –
9 | COc1ccc(/C=C2/SC(=O)NC2=O)cc1OC | 190 | > 100 | > 100 | > 100 | – | – | – | –
10 | Oc1c(C(Nc2cccc(Cl)c2)c2ccncc2)ccc2cccnc12 (stereo unspecified) | 36 | 4 | 23 | 33 | – | – | – | –
11 | COc1ccccc1CNC(=O)c1ccc(C)cc1 | 22 | > 100 | > 100 | > 100 | – | – | – | –
12 | C=CCOc1ccccc1/C=C1\C(=O)N(c2cccc(Cl)c2)N=C1C | 4.5 | 34 | 39 | 51.6 | – | – | – | –
13 | Oc1ccc(O)c(SCCCCN2CCOCC2)c1 | 120 | 19 | 7.8 | 4.7 | – | – | – | –
14 | Cc1ccc(Nc2cc(C)c(O)c(C)c2)cc1 | 6.7 | 9.1 | 15 | 10.9 | – | – | – | –
15 | CCNC(=O)c1c(N)sc2c1CCCCC2 | 23 | 93 | 76 | 44 | – | – | – | –
16 | Cc1c(Cc2ccccc2)sc(NC(=O)c2ccc([N+](=O)[O-])cc2)c1C(N)=O | – | 41 | 55 | 64 | – | – | – | inactive
17 | CCOc1ccc(Nc2nc(-c3sc(NC(C)=O)nc3C)cs2)cc1 | 1.9 | 2.1 | 15 | 12.5 | Active | Active | Active | –
18 | Nc1ncc(-c2cccs2)s1 | 55 | > 100 | > 100 | > 100 | – | – | – | –
19 | COc1ccc(C(=O)/C=C(\C)Nc2ccccc2O)cc1 | 15 | > 100 | 25 | 21.3 | – | – | – | –
20 | CC1=NN(c2ccc(Cl)cc2)C(=O)C1 | 2.1 | > 100 | > 100 | > 100 | – | – | – | –
